From ChEMBL document CHEMBL1759916, “Bicyclo[2.2.2]octyltriazole inhibitors of 11β-hydoxysteroid dehydrogenase type 1. Pharmacological agents for the treatment of metabolic syndrome” (Bioorg Med Chem Lett, 2011)

Key:
[1] = target: T1, 11-beta-hydroxysteroid dehydrogenase type 2 (Mus musculus, UniProt P51661); test: Inhibition of mouse 11beta-HSD2 expressed in CHO-K1 cells assessed as conversion of [3H]-cortisol to [3H]-cortisone by scintillation proximity assay; assay type: cell-based
T1 sequence (P51661 whole entry): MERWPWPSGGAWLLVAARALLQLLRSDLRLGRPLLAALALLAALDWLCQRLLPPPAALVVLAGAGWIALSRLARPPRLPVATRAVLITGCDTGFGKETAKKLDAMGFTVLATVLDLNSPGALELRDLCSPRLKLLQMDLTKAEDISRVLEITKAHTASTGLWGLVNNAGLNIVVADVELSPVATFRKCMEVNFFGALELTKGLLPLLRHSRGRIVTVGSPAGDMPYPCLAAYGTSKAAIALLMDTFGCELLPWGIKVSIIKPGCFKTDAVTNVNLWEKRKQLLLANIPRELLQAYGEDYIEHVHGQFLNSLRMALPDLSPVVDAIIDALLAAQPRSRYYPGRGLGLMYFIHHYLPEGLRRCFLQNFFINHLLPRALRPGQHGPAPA
How it was run: (§1)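 Scintillation proximity assay (SPA). IC50 values are the average of two determinations.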

[2] = target: 11-beta-hydroxysteroid dehydrogenase 1 (Homo sapiens, UniProt P28845); test: Inhibition of human 11beta-HSD1 expressed in CHO-K1 cells assessed as conversion of [3H]-cortisone to [3H]-cortisol by scintillation proximity assay; assay type: cell-based; how it was run: as §1
[3] = tested on: Mus musculus; test: Inhibition of 11beta-HSD1 in ICR mouse assessed as inhibition of conversion of [3H]-cortisone to [3H]-cortisol at 10 mg/kg, po administered 4 hrs before [3H]-cortisone challenge; assay type: functional
How it was run: (§2)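 Mouse pharmacodynamic model. Compound given 10 mg/kg PO, then 3H-cortisone by tail vein injection 1, 4 or 16 h after dosing. […] Plasma compound levels were measured after the PD studies.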

[4] = tested on: Mus musculus; test: Inhibition of 11beta-HSD1 in ICR mouse assessed as inhibition of conversion of [3H]-cortisone to [3H]-cortisol at 10 mg/kg, po administered 16 hrs before [3H]-cortisone challenge; assay type: functional; how it was run: as §2
[5] = target: T2, 11-beta-hydroxysteroid dehydrogenase type 2 (Homo sapiens, UniProt P80365); test: Inhibition of human 11beta-HSD2 expressed in CHO-K1 cells assessed as conversion of [3H]-cortisol to [3H]-cortisone by scintillation proximity assay; assay type: cell-based
T2 sequence (P80365 whole entry): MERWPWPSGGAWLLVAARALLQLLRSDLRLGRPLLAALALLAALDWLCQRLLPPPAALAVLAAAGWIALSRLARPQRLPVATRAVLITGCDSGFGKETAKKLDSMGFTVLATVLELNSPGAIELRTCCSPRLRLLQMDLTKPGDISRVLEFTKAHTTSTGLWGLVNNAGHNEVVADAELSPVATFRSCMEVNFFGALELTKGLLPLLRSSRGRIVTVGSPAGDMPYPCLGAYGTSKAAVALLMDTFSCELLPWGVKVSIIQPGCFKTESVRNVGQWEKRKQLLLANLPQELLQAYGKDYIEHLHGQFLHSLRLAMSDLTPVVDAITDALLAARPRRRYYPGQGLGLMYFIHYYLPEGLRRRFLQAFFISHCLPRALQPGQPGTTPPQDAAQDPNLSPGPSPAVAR

[6] = target: 11-beta-hydroxysteroid dehydrogenase 1 (Mus musculus, UniProt P50172); test: Inhibition of mouse 11beta-HSD1 expressed in CHO-K1 cells assessed as conversion of [3H]-cortisone to [3H]-cortisol by scintillation proximity assay; assay type: cell-based
Chain of 11-beta-hydroxysteroid dehydrogenase 1 (Mus musculus, UniProt P50172) (P50172 whole entry): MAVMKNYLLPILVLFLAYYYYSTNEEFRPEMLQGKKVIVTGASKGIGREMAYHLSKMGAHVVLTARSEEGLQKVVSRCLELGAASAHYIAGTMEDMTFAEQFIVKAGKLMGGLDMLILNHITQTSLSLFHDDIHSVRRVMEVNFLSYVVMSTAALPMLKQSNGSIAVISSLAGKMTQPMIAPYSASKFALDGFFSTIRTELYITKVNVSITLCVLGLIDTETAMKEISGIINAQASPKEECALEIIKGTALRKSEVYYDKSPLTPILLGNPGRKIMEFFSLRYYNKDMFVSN

Chain of 11-beta-hydroxysteroid dehydrogenase 1 (Homo sapiens, UniProt P28845) (P28845 whole entry): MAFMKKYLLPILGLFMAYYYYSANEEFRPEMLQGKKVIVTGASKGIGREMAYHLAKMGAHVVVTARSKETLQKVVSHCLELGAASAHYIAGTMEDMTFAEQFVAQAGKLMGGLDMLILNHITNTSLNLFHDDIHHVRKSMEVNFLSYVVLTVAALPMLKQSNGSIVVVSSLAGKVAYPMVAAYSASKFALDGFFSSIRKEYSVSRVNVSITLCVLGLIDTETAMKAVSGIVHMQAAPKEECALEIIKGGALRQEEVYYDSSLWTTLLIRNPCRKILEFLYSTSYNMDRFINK

## CCS(=O)(=O)CCC12CCC(c3nnc(-c4ccccc4Cl)n3C)(CC1)CC2
[1]
  IC50: > 4000 nM
[2]
  IC50: 7.5 nM
[3]
  inhibition in vivo at 10 mg/kg: 87%
[4]
  inhibition in vivo at 10 mg/kg: 74%
[5]
  IC50: > 4000 nM

## Cn1c(-c2ccccc2C(F)(F)F)nnc1C12CCC(COc3ccc(S(C)(=O)=O)cc3)(CC1)CC2
[1]
  IC50: > 4000 nM
[2]
  IC50: 1 nM
[3]
  inhibition in vivo at 10 mg/kg: 79%
[6]
  IC50: 2 nM
[4]
  inhibition in vivo at 10 mg/kg: 28%
[5]
  IC50: > 4000 nM

## CCS(=O)(=O)CCC12CCC(c3nnc(-c4cccc(Cl)c4)n3C)(CC1)CC2
[1]
  IC50: > 4000 nM
[2]
  IC50: 900 nM
[6]
  IC50: 1100 nM
[5]
  IC50: > 4000 nM

## CCS(=O)(=O)CCC12CCC(c3nnc(-c4ccc(Cl)cc4)n3C)(CC1)CC2
[1]
  IC50: > 4000 nM
[2]
  IC50: 2800 nM
[6]
  IC50: > 4000 nM
[5]
  IC50: > 4000 nM

## CC(C)S(=O)(=O)CCC12CCC(c3nnc(-c4ccccc4C(F)(F)F)n3C)(CC1)CC2
[1]
  IC50: > 4000 nM
[2]
  IC50: 4.1 nM
[3]
  inhibition in vivo at 10 mg/kg: 88%
[6]
  IC50: 3.6 nM
[4]
  inhibition in vivo at 10 mg/kg: 59%
[5]
  IC50: > 4000 nM

## CC(F)CCCC12CCC(c3nnc(-c4ccccc4C(F)(F)F)n3C)(CC1)CC2 (stereo unspecified)
[1]
  IC50: > 4000 nM
[2]
  IC50: < 1 nM
[3]
  inhibition in vivo at 10 mg/kg: 96%
[6]
  IC50: < 1 nM
[4]
  inhibition in vivo at 10 mg/kg: 51%
[5]
  IC50: 1300 nM

## Cn1c(-c2ccccc2C(F)(F)F)nnc1C12CCC(CCS(=O)(=O)c3ccc(F)cc3)(CC1)CC2
[1]
  IC50: > 4000 nM
[2]
  IC50: 5.5 nM
[3]
  inhibition in vivo at 10 mg/kg: 63%
[6]
  IC50: 1.8 nM
[4]
  inhibition in vivo at 10 mg/kg: 2%
[5]
  IC50: > 4000 nM

## CCOCC12CCC(c3nnc(-c4ccccc4C(F)(F)F)n3C)(CC1)CC2
[1]
  IC50: > 4000 nM
[2]
  IC50: 4 nM
[3]
  inhibition in vivo at 10 mg/kg: 44%
[6]
  IC50: 2 nM
[4]
  inhibition in vivo at 10 mg/kg: 3%
[5]
  IC50: > 4000 nM

## CCS(=O)(=O)CC12CCC(c3nnc(-c4ccccc4C(F)(F)F)n3C)(CC1)CC2
[3]
  inhibition in vivo at 10 mg/kg: 94%
[6]
  IC50: 4 nM
[4]
  inhibition in vivo at 10 mg/kg: 80%

## CCSCCC12CCC(c3nnc(-c4ccccc4C(F)(F)F)n3C)(CC1)CC2
[1]
  IC50: > 4000 nM
[2]
  IC50: 3.3 nM
[3]
  inhibition in vivo at 10 mg/kg: 79%
[6]
  IC50: 3.9 nM
[4]
  inhibition in vivo at 10 mg/kg: 72%
[5]
  IC50: > 4000 nM

## COCCCCC12CCC(c3nnc(-c4ccccc4C(F)(F)F)n3C)(CC1)CC2
[1]
  IC50: > 4000 nM
[2]
  IC50: 2 nM
[3]
  inhibition in vivo at 10 mg/kg: 76%
[6]
  IC50: 2 nM
[4]
  inhibition in vivo at 10 mg/kg: 1%
[5]
  IC50: 4000 nM

## CCCS(=O)(=O)NCC12CCC(c3nnc(-c4ccccc4C(F)(F)F)n3C)(CC1)CC2
[1]
  IC50: > 4000 nM
[2]
  IC50: 8.1 nM
[3]
  inhibition in vivo at 10 mg/kg: 93%
[6]
  IC50: 1 nM
[4]
  inhibition in vivo at 10 mg/kg: 7%
[5]
  IC50: > 4000 nM

## Cn1c(-c2ccccc2C(F)(F)F)nnc1C12CCC(CCS(=O)(=O)c3ccccc3)(CC1)CC2
[1]
  IC50: > 4000 nM
[2]
  IC50: 4.4 nM
[3]
  inhibition in vivo at 10 mg/kg: 69%
[6]
  IC50: 1.6 nM
[4]
  inhibition in vivo at 10 mg/kg: 6%
[5]
  IC50: > 4000 nM

## Cn1c(-c2ccccc2C(F)(F)F)nnc1C12CCC(CCS(=O)(=O)C(F)(F)F)(CC1)CC2
[1]
  IC50: > 4000 nM
[2]
  IC50: 6.1 nM
[3]
  inhibition in vivo at 10 mg/kg: 81%
[6]
  IC50: 2.2 nM
[4]
  inhibition in vivo at 10 mg/kg: 78%
[5]
  IC50: > 4000 nM

## Cn1c(-c2ccccc2C(F)(F)F)nnc1C12CCC(CNS(C)(=O)=O)(CC1)CC2
[1]
  IC50: > 4000 nM
[2]
  IC50: 30 nM
[3]
  inhibition in vivo at 10 mg/kg: 73%
[6]
  IC50: 4 nM
[4]
  inhibition in vivo at 10 mg/kg: 27%
[5]
  IC50: > 4000 nM

## Cn1c(-c2ccccc2C(F)(F)F)nnc1C12CCC(CCS(=O)(=O)C(C)(C)C)(CC1)CC2
[1]
  IC50: > 4000 nM
[2]
  IC50: 5.4 nM
[3]
  inhibition in vivo at 10 mg/kg: 65%
[6]
  IC50: 6.3 nM
[4]
  inhibition in vivo at 10 mg/kg: 10%
[5]
  IC50: > 4000 nM

## CC[S+]([O-])CCC12CCC(c3nnc(-c4ccccc4C(F)(F)F)n3C)(CC1)CC2 (stereo unspecified)
[1]
  IC50: > 4000 nM
[2]
  IC50: 4.1 nM
[3]
  inhibition in vivo at 10 mg/kg: 90%
[6]
  IC50: 10 nM
[4]
  inhibition in vivo at 10 mg/kg: 72%
[5]
  IC50: > 4000 nM

## Cn1c(-c2ccccc2C(F)(F)F)nnc1C12CCC(CCS(C)(=O)=O)(CC1)CC2
[1]
  IC50: > 4000 nM
[2]
  IC50: 11 nM
[3]
  inhibition in vivo at 10 mg/kg: 96%
[6]
  IC50: 4.1 nM
[4]
  inhibition in vivo at 10 mg/kg: 63%
[5]
  IC50: > 4000 nM

## CCS(=O)(=O)CCCCC12CCC(c3nnc(-c4ccccc4C(F)(F)F)n3C)(CC1)CC2
[1]
  IC50: > 4000 nM
[2]
  IC50: 1.6 nM
[3]
  inhibition in vivo at 10 mg/kg: 90%
[6]
  IC50: 1.8 nM
[4]
  inhibition in vivo at 10 mg/kg: 58%
[5]
  IC50: > 4000 nM

## Cn1c(-c2ccccc2C(F)(F)F)nnc1C12CCC(CCS(=O)(=O)CC(F)(F)F)(CC1)CC2
[1]
  IC50: > 4000 nM
[2]
  IC50: 3.7 nM
[3]
  inhibition in vivo at 10 mg/kg: 74%
[6]
  IC50: 1.5 nM
[4]
  inhibition in vivo at 10 mg/kg: 67%
[5]
  IC50: 1600 nM

## CCS(=O)(=O)CCCC12CCC(c3nnc(-c4ccccc4C(F)(F)F)n3C)(CC1)CC2 [MK-0736]
[1]
  IC50: > 4000 nM
[2]
  IC50: 3.2 nM
[3]
  inhibition in vivo at 10 mg/kg: 92%
[6]
  IC50: 2.4 nM
[4]
  inhibition in vivo at 10 mg/kg: 63%
[5]
  IC50: > 4000 nM

## CCS(=O)(=O)CCC12CCC(c3nnc(-c4ccc(O)cc4Cl)n3C)(CC1)CC2
[1]
  IC50: > 4000 nM
[2]
  IC50: 2.8 nM
[3]
  inhibition in vivo at 10 mg/kg: 26%
[6]
  IC50: 3 nM
[4]
  inhibition in vivo at 10 mg/kg: 14%
[5]
  IC50: > 4000 nM

## CCCS(=O)(=O)CCC12CCC(c3nnc(-c4ccccc4C(F)(F)F)n3C)(CC1)CC2
[1]
  IC50: > 4000 nM
[2]
  IC50: 5.1 nM
[3]
  inhibition in vivo at 10 mg/kg: 89%
[6]
  IC50: 6.7 nM
[4]
  inhibition in vivo at 10 mg/kg: 47%
[5]
  IC50: > 4000 nM

## CCS(=O)(=O)CCC12CCC(c3nnc(-c4ccccc4Br)n3C)(CC1)CC2
[1]
  IC50: > 4000 nM
[2]
  IC50: 10 nM
[3]
  inhibition in vivo at 10 mg/kg: 86%
[4]
  inhibition in vivo at 10 mg/kg: 65%
[5]
  IC50: > 4000 nM

## CCS(=O)(=O)CCC12CCC(c3nnc(-c4ccccc4C)n3C)(CC1)CC2
[1]
  IC50: > 4000 nM
[3]
  inhibition in vivo at 10 mg/kg: 86%
[4]
  inhibition in vivo at 10 mg/kg: 30%
[5]
  IC50: > 4000 nM

## CCS(=O)(=O)CCC12CCC(c3nnc(-c4ccccc4F)n3C)(CC1)CC2
[1]
  IC50: > 4000 nM
[5]
  IC50: > 4000 nM
